Experimental data from different studies.
Compare with care: the assays were run in different laboratories.
Target: cAMP-dependent protein kinase catalytic subunit alpha (PRKACA, Homo sapiens, UniProt P17612)

Structure (SMILES) | observed | technique | tested at | remaining binding
CNC(=O)c1ccc(Nc2ncc(C(F)(F)F)c(NCc3nccnc3N(C)S(C)(=O)=O)n2)cc1 | cell-free assay | competition with immobilised ligand | 0.1 µM | 100%
CN(CCCC(F)(F)F)c1nccc(-c2cnn3ncccc23)n1 | binding | – | 1 µM | 100%
N#Cc1ccccc1CSc1nnc2c(n1)[nH]c1ccccc12 | binding | competition with immobilised ligand | 10 µM | 72%
COc1ccc2c(c1)O[C@@H](c1ccc(OC)c(OC)c1)C[C@H]2NC(=O)C1(c2ccc3c(c2)OC(F)(F)O3)CC1 | cell-free assay | competition with immobilised ligand | 1 µM | 100%
C[C@H]1CCN(c2nccc(-c3cnn4ncccc34)n2)C1 | binding | – | 1 µM | 100%
O=C(O)c1cc(-c2ccc(C3CCNCC3)cc2)c2ccc(-c3ccc(C(F)(F)F)cc3)cc2c1 | cell-free assay | competition with immobilised ligand | 1 µM | 100%
C=CC(=O)N1CCC(C(=O)NCC(=O)N2CCN(c3nc(-c4cnc(N)nc4C(F)F)nc(N4CCOCC4)n3)CC2)CC1 | binding | competition with immobilised ligand | 1 µM | 100%
O=C(c1ccc(Nc2nccc(-c3cc4ccccc4s3)n2)cc1)N1CCC(N2CCCC2)CC1 | binding | competition with immobilised ligand | 1 µM | 100%
CN(C)c1nccc(-c2cnn3ncccc23)n1 | binding | – | 1 µM | 100%
O=C(N[C@H]1CCCCC/C=C\C2C[C@@]2(C(=O)O)NC(=O)[C@@H]2C[C@@H](Oc3ccncc3)CN2C1=O)OC1CCCC1 (stereo partly drawn) | cell-free assay | competition with immobilised ligand | 1 µM | 92%
O=C(NCCCN1CCOCC1)c1ccc(Nc2ncc(Cl)c(-c3ccc(Cl)s3)n2)cc1 | binding | competition with immobilised ligand | 1 µM | 100%
C[C@@H](c1ccc(-n2cnc3c(N)ncnc32)cc1)N1CCc2nn(C)c(Cc3ccccc3)c2C1=O | binding | competition with immobilised ligand | 0.1 µM | 100%
CN(C)c1ncc(F)c(-c2cnn3ncccc23)n1 | binding | – | 1 µM | 86%
CS(=O)(=O)N1CCCC(NC(=O)[C@H](CCC2CCCCC2)NC(=O)c2ccc(CNc3ncnc4c3nnn4-c3ccccc3)cc2)C1 (stereo partly drawn) | cell-free assay | competition with immobilised ligand | 0.1 µM | 100%
COc1cnc(Nc2cccc(S(N)(=O)=O)c2)nc1N1CCN(c2ccccc2)CC1 | binding | competition with immobilised ligand | 1 µM | 100%
C[C@@H]1CN(c2ccc3ncc(-c4ccc5[nH]nc(C6CC6)c5c4)n3n2)C[C@H](C)O1 | binding | competition with immobilised ligand | 50 nM | 88%
O=C(NCC1CCOCC1)c1n[nH]cc1NC(=O)c1c(F)cccc1F | binding | competition with immobilised ligand | 1 µM | 100%
CC(C)(C)c1ccc(-c2nc(CBr)nn2-c2cccc(O)c2)cc1 | cell-free assay | competition with immobilised ligand | 10 µM | 86%
c1cncc(-c2cccc(Nc3nccc(NC4CCCCC4)n3)c2)c1 | binding | competition with immobilised ligand | 10 µM | 50%
c1ccc(N2CCN(Cc3nc4ccccc4[nH]3)CC2)nc1 | cell-free assay | competition with immobilised ligand | 1 µM | 91%
O=C(NCCCN1CCOCC1)c1ccc(Nc2nccc(-c3cc4ccccc4s3)n2)cc1 | binding | competition with immobilised ligand | 1 µM | 95%
